The values below come from ChEMBL document CHEMBL3526035, “Role of the intestinal peptide transporter PEPT1 in oseltamivir absorption: in vitro and in vivo studies” (Drug Metab Dispos, 2012).

Where a SMILES comes first, the peptide text is derived from it. [ ]: non-standard residue; d: D form. Sar = CNCC(=O)O

A short description of series [1]: Drug uptake in CHOK1 cells at 2 uM at pH 4 to 8 after 10 mins by HPLC coupled with radiodetection analysis. In kind it is ADME, cell-based, Cricetulus griseus. The following applies: chinese hamster, cho-k1, pH 4, 10 min. Put shortly: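 [3H]Gly-Sar at 2 μM in KH buffer over pH 4-8, incubated with CHO-K1 cells for 10 min at 37°C. Accumulated radioactivity in cell lysates counted and normalised to protein. Three independent experiments.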

Series [2] is described as follows: Drug uptake in CHOK1 cells at 2 uM after 10 mins measured per mg protein by HPLC coupled with radiodetection analysis. In kind it is ADME, cell-based, Cricetulus griseus. The following applies: chinese hamster, cho-k1, 10 min. Put shortly: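 CHO-K1 cells given 2 μM [3H]Gly-Sar in KH buffer at pH 6 for 10 min at 37°C. Ice-cold PBS-BSA quench, then washes and Triton lysis. Scintillation counts expressed as pmol/mg protein (BCA). n=6 experiments.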

Series [3] addresses T1, Solute carrier family 15 member 1 (Homo sapiens, UniProt P46059).
T1 sequence (P46059 whole entry): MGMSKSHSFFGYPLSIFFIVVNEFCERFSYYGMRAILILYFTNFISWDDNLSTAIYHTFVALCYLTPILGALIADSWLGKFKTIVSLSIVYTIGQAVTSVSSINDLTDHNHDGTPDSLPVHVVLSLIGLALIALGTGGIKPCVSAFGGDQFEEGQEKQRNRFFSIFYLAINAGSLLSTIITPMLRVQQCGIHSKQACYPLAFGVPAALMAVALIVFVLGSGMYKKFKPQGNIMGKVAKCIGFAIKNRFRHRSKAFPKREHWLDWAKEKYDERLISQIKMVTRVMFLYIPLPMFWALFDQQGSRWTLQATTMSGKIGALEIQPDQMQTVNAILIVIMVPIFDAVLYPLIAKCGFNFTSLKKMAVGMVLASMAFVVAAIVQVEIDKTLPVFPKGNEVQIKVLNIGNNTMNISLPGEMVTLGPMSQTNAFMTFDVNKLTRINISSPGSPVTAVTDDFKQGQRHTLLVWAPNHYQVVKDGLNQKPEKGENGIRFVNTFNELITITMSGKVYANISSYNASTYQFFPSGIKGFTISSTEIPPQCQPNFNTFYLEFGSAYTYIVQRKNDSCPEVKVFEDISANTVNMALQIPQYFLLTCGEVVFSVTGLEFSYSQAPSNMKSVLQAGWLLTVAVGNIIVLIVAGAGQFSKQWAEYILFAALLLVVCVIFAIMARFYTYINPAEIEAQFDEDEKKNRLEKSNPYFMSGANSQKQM
The experiment in a line: Drug uptake in CHOK1 cells expressing human PEPT1 at 2 uM after 10 mins measured per mg protein by HPLC coupled with radiodetection analysis. The format is ADME, cell-based. The following applies: cho-k1, 10 min. Put shortly: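 Transporter functionality check: 2 µM [3H]Gly-Sar was incubated for 10 min at 37°C, pH 6, in KH/MES buffer with CHO-PEPT1 versus CHO-K1 cells. Intracellular radioactivity in Triton X-100 lysates was expressed as pmol/mg protein (BCA). Six independent experiments, triplicate wells.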

In series [4] the target is T1, Solute carrier family 15 member 1. The experiment in a line: Drug uptake in CHOK1 cells expressing human PEPT1 by HPLC coupled with radiodetection analysis. In kind it is ADME, cell-based. The following applies: cho-k1, TDE = time-dependent effect. Put shortly:
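Accumulation of [14C]oseltamivir or its carboxylate in CHO-PEPT1 versus CHO-K1 cells. Conditions varied: KH buffer (with MES) or Hanks' balanced salt solution, pH 5 or 6 readjusted after substrate addition, 30 s to 15 min at 37°C. Uptake was quenched with ice-cold PBS-BSA, followed by Triton X-100 lysis, scintillation counting, and BCA protein normalization. HPLC-radiodetection checked ester stability.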

With `CN(CC(=O)O)C(=O)CN` [GLYCYLSARCOSINE] (H-Gly-[Sar]-OH), the Drug uptake result in series [1] is “Active”; in series [2] it was 1.1 pmol; in series [3], 182 pmol; in series [4], “tde”.
